Measured values from article PMC3181126 (Journal of medicinal chemistry, 2011).
Where “and” joins values, the source holds several entries; their conditions need not be identical. Equal entries are not always repeated.

Columns and labels:
BxPC3 cells [1] = experiment: Cell viability at increasing seeding density; assay type: cell-based, human; settings: 100 μM, seeding density 1 × 10^5 to 9 × 10^5
BxPC3 cells [2] = experiment: Competition of compound 16 by σ2 agonists, flow cytometry; assay type: cell-based, human; settings: preloading 45 min at increasing concentrations, then 16 (25 nM) 45 min
[3] = Molar extinction coefficient; assay type: physicochemical; settings: EtOH solutions
Summary of the method: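 Absorbance spectra (200–600 nm) of test compound in EtOH at 1–100 μM, in 1 cm quartz cuvettes. ε was obtained by fitting Beer's law to absorbance at the excitation wavelength. Measurements were repeated twice.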

σ2 receptor = target: T1, σ2 receptor (Rattus norvegicus, UniProt Q5U3Y7); experiment: σ2 receptor radioligand binding, [3H]DTG with; settings: from Ki σ1 (guinea-pig brain) and Ki σ2 (rat liver)
T1 sequence (Q5U3Y7 1-176): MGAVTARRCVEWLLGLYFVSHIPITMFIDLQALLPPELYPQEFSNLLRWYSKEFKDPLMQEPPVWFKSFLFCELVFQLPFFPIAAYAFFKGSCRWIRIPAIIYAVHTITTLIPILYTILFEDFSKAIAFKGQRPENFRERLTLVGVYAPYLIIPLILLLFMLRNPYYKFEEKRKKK

[4] = Fluorescence spectroscopy; assay type: physicochemical; settings: for Φ (quantum yield): standard quinine sulfate; for excitation peaks (λexc): approximate values, solvent not stated
Summary of the method: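 Spectra taken in EtOH, CHCl3 and PBS on free bases (hydrochlorides also in EtOH/PBS), with 10 nm excitation/emission bandpass. Emission scanned 300–700 nm; excitation scanned 250–450 or 300–550 nm by compound. Quantum yield was relative to a quinine sulfate standard (reference value 0.546), with absorbance below 0.2 at 347 nm. Spectra were instrument-corrected and integrated, and a refractive-index correction applied.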

Compound | cell death versus cell density (BxPC3 cells [1]) | effect on mean fluorescence intensity of 16 (BxPC3 cells [2]) | ε (molar extinction coefficient) [3] [L/mol/cm] | σ2 versus σ1 selectivity (σ2 receptor) | λem ([4]; CHCl3) [nm] | λexc ([4]; CHCl3) [nm] | Φ (quantum yield) ([4]; CHCl3) | λem ([4]; EtOH, free bases) [nm] | λexc ([4]; EtOH, free bases) [nm] | Φ (quantum yield) ([4]; EtOH, free bases) | λem ([4]; PBS, free bases) [nm] | λexc ([4]; PBS, free bases) [nm] | excitation peaks (λexc) [4]
COc1cccc2c1CCCC2CCCN1CCN(C2CCCCC2)CC1 (stereo not shown) [compound 1, 1-cyclohexyl-4-[3-(5-methoxy-1,2,3,4-tetrahydronaphthalen-1-yl)propyl]piperazine] | decreased cell death as the density increased | decreased the mean fluorescence intensity of 16 | – | – | – | – | – | – | – | – | – | – | –
CN(C)c1cccc2c(S(=O)(=O)NCCCCCCOc3cccc4c3CCCC4CCCN3CCN(C4CCCCC4)CC3)cccc12 (stereo not shown) [compound 18, 5-Dimethylaonaphthalene-1-sulfonic acid 6-[5-[3-(4-cyclohexylpiperazin-1-yl)propyl]-5,6,7,8-tetrahydronaphthalen-1-yloxy]hexanamide] | – | – | 4000 | did not show any σ2 versus σ1 selectivity | 490 | 340 | 0.30 | 507 | 335 | 0.20 | 485 | 345 | –
COc1cccc2c1CCCC2CCCN1CCN(C2CCN(CCCCCCNS(=O)(=O)c3cccc4c(N(C)C)cccc34)CC2)CC1 (stereo not shown) [compound 8, 5-Dimethylaonaphthalene-1-sulfonic acid 6-[4-[4-[3-(5-methoxy-1,2,3,4-tetrahydronaphthalen-1-yl)propyl]piperazin-1-yl]piperidino]hexanamide] | – | – | 2600 | – | 490 | 346 | 0.32 | 507 | 335 | 0.29 | 510 | 340 | ~ 335 nm and ~ 450 nm
Fc1cccc(F)c1[C@H]1CC[C@@H](N2CCN(C3CCCCC3)CC2)CC1 [compound 20, cis-1-cyclohexyl-4-[4-(2,6-difluorophenyl)cyclohexyl]piperazine] | decreased cell death as the density increased | decreased the mean fluorescence intensity of 16 | – | – | – | – | – | – | – | – | – | – | –
O=[N+]([O-])c1ccc(NCCOCCOc2cccc3c2CCCC3CCCN2CCN(C3CCCCC3)CC2)c2nonc12 (stereo not shown) [compound 17, 2-[2-[5-[3-(4-Cyclohexylpiperazin-1-yl)propyl]-5,6,7,8-tetrahydronaphthalen-1-yloxy]ethoxy]-N-(7-nitro-2,1,3-benzoxadiazol-4-yl)ethanamine] | – | – | 6544 | – | 512 | 450 | 0.18 | 520 | 465 | 0.04 | 520 | 460 | ~ 335 nm and ~ 450 nm
COc1cccc2c1CCCC2CCCN1CCN(C2CCN(CCCCCCNc3ccc([N+](=O)[O-])c4nonc34)CC2)CC1 (stereo not shown) [compound 7, 6-[4-[4-[3-(5-Methoxy-1,2,3,4-tetrahydronaphthalen-1-yl]propyl]piperazin-1-yl]piperidino]-N-(7-nitro-2,1,3-benzoxadiazol-4-yl)hexanamine] | – | – | 14391 | – | 515 | 450 | 0.17 | 520 | 476 | 0.08 | 535 | 480 | –
